According to ChEMBL document CHEMBL1128707, “Novel thiazole based heterocycles as inhibitors of LFA-1/ICAM-1 mediated cell adhesion” (J Med Chem, 1995):

Assays:
[1] = target: Intercellular adhesion molecule (ICAM-1), Integrin alpha-L/beta-2 (Homo sapiens) (UniProt P20701+P05362+P05107); test: Inhibition of HL-60 cell adhesion mediated by interaction of LFA-1 and ICAM-1; assay type: functional, cell-based; parameters: concentration or dose not given beside the values; details: concentration not given here
In short: (§1)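 HL60 cells (LFA-1 positive, Mac-1 negative by FACS) were fluorochrome-labeled and added to immunoaffinity-purified recombinant soluble ICAM-1 immobilized on plastic. Incubation was 40 min at 37 °C, and nonadherent cells were washed off. Adherence was read on a fluorescence concentration analyzer. Values are IC50 (μM) or % inhibition at 10 μM, each from one assay run in five replicates.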

HL-60 [2] = test: The concentration of compound required to inhibit 50% interaction (IC50 ) was measured on LFA-1/ICAM-1 mediated cells using cell/cell adherence assay on the HL60/U937 test system; assay type: functional, cell-based; details: Homo sapiens
[3] = target: T1, Intercellular adhesion molecule (ICAM-1), Integrin alpha-L/beta-2 (Homo sapiens, UniProt P05107+P05362+P20701); test: Inhibition of LFA-1 mediated HL60 cell adhesion to ICAM-1; assay type: cell-based, HL-60; in short: as §1
[4] = target: T1, Intercellular adhesion molecule (ICAM-1), Integrin alpha-L/beta-2; test: Inhibition of HL-60 cell adhesion to purified ICAM-1 by LFA-1; assay type: functional, cell-based; in short: as §1
Integrin alpha-M/beta-2 = Integrin alpha-M/beta-2 (Homo sapiens, UniProt P05107+P11215); test: Inhibition of neutrophil cell Mac-1 mediated adhesion to purified ICAM-1, no effect up to 20 […]; assay type: functional, cell-based
[5] = The inhibitory activity was measured on VLA-4/VCAM-1 mediated cells using cell/cell adherence assay on the Ramos/IL-1beta HUVEC test system; no effect up to 20 pM; assay type: functional, cell-based; details: in the assay text read “20 µM” for “20 pM”
In short: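 Cell/cell adhesion used VLA-4-expressing Ramos B lymphoblastoid cells and HUVEC stimulated overnight with IL-1β to express VCAM-1. Adherence was quantified by fluorescence.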

HL-60 [6] = test: The inhibitory activity was measured on sLex/E-selectin mediated cells using cell/cell adherence assay on the HL60/IL-1beta HUVEC test system; no effect up to 20 µM; details: Homo sapiens

T1 sequence (P20701 whole entry): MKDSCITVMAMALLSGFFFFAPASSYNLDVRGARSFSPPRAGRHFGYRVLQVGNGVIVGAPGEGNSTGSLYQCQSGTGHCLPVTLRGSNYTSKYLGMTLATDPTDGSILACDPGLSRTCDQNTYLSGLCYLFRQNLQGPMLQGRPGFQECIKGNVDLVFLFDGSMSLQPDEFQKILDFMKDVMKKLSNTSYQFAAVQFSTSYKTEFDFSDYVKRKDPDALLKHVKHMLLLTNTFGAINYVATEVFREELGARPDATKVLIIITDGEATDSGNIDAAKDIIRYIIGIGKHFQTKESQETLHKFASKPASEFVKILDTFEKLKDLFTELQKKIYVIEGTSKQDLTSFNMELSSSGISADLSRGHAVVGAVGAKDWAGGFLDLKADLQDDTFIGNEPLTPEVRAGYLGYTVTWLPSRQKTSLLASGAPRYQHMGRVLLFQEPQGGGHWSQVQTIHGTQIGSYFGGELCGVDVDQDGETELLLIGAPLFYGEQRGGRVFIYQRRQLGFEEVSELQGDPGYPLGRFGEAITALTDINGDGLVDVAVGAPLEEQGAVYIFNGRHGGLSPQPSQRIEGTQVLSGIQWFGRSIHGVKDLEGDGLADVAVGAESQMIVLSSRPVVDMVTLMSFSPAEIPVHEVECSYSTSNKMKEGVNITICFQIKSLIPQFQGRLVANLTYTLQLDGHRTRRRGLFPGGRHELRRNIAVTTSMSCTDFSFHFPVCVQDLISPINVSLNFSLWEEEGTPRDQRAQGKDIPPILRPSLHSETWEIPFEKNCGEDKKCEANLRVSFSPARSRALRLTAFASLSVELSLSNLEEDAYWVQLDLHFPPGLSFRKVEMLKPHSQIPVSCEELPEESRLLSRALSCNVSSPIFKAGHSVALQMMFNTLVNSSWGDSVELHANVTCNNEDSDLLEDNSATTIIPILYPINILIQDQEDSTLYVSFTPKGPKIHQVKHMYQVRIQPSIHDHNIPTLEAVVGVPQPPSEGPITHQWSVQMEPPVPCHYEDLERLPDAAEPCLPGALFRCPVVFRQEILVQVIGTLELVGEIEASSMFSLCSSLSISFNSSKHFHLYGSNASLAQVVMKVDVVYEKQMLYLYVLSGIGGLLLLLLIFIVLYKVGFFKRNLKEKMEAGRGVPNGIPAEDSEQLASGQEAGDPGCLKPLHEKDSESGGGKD
T1 sequence (P05362 whole entry): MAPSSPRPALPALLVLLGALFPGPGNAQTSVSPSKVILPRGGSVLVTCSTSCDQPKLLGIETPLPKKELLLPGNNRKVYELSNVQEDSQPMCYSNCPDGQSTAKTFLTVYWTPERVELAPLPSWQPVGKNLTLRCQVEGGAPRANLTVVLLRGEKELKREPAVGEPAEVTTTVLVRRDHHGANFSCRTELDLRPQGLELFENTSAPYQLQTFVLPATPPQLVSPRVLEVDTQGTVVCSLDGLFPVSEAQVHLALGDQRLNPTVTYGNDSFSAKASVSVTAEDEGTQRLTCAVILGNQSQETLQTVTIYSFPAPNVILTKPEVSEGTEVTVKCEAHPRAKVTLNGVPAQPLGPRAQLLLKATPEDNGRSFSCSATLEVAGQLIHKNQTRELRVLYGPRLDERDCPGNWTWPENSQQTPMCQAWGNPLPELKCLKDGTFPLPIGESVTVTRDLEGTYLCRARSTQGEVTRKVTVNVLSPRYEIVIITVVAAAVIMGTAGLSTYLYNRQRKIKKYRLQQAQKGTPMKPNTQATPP
T1 sequence (P05107 whole entry): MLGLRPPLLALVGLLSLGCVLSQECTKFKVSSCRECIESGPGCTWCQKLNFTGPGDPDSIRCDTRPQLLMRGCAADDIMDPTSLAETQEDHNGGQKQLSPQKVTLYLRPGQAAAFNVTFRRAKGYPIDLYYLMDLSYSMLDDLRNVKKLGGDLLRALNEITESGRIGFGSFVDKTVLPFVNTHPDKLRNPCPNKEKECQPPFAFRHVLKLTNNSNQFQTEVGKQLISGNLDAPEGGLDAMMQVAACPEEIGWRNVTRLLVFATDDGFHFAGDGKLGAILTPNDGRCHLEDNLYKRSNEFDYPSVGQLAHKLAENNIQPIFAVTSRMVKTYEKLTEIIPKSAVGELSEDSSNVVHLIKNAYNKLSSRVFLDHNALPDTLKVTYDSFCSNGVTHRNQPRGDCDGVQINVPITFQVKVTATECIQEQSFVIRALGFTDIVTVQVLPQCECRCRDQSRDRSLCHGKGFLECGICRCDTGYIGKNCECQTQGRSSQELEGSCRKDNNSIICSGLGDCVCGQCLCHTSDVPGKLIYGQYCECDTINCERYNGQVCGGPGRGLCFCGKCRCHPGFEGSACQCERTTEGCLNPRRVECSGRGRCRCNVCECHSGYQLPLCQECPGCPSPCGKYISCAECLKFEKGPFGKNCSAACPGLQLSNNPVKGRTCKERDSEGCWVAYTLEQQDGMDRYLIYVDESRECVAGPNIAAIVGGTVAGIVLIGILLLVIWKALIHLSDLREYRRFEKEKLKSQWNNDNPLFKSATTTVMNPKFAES
Sequence of Integrin alpha-M/beta-2 (P05107 23-769 limits assumed, other chains not shown): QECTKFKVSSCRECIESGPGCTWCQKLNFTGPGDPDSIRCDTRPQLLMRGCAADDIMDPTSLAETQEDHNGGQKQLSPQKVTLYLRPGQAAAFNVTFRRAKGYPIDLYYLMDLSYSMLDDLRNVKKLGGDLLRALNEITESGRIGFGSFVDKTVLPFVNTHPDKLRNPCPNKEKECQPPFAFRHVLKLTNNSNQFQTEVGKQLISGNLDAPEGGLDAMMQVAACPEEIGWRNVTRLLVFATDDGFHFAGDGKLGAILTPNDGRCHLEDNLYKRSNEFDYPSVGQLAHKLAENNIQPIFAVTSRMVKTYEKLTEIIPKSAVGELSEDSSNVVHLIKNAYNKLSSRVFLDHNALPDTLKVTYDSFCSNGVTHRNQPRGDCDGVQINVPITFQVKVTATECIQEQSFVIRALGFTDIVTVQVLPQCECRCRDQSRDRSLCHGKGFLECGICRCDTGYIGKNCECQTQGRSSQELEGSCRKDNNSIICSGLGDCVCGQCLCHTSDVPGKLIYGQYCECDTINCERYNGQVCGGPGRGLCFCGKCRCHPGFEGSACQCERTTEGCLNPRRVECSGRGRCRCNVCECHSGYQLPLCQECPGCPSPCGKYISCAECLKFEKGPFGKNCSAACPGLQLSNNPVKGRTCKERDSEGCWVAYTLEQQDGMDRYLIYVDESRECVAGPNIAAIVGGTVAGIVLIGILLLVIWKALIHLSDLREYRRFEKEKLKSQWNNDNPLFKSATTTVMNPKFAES

inhibition [1] | SMILES | other results
7% | Cc1ccc(-c2csc(-n3ncc(C(=O)NCCCO)c3C)n2)cc1 | –
51% | Cc1c(C(=O)NCCCCO)cnn1-c1nc(-c2cccc(C(F)(F)F)c2)cs1 | –
20% | Cc1c(C(=O)NCCCO)cnn1-c1nc(-c2cccc(Cl)c2)cs1 | –
5% | Cc1c(C(=O)NCCCO)cnn1-c1nc(-c2ccccc2)cs1 | –

Continued, compound first:

SMILES | inhibition [1] | other results
Cc1c(C(=O)OCCCO)cnn1-c1nc(-c2cccc(C(F)(F)F)c2)cs1 | 25% | –
O=C(NCCCO)c1cnn(-c2nc(-c3cccc(C(F)(F)F)c3)cs2)c1C(F)(F)F | 5% | –
Cc1c(C(=O)NCCCO)cnn1-c1nc(-c2cccc(C(F)(F)F)c2)cs1 | – | IC50 (HL-60 [2]): 5 µM; IC50 [3]: 5 µM; IC50 [4]: 5 µM; IC50 (Integrin alpha-M/beta-2): No effect; IC50 [5]: No effect; IC50 (HL-60 [6]): No effect
CCc1c(C(=O)NCCCO)cnn1-c1nc(-c2cccc(C(F)(F)F)c2)cs1 | – | IC50 [4]: 3 µM
CCc1c(C(=O)NCCCN2CCCC2=O)cnn1-c1nc(-c2cccc(C(F)(F)F)c2)cs1 | 10% | –
COc1cc(-c2csc(-n3ncc(C(=O)NCCCO)c3C)n2)cc(OC)c1OC | 0% | –
CCCc1c(C(=O)NCCCO)cnn1-c1nc(-c2cccc(C(F)(F)F)c2)cs1 | 26% | –
CCOC(=O)CCCNC(=O)c1cnn(-c2nc(-c3cccc(C(F)(F)F)c3)cs2)c1C | 0% | –
Cc1c(C(=O)NCCCCCO)cnn1-c1nc(-c2cccc(C(F)(F)F)c2)cs1 | 0% | –
CCc1c(C(=O)NCCCn2ccnc2)cnn1-c1nc(-c2cccc(C(F)(F)F)c2)cs1 | 34% | –
COCCCNC(=O)c1cnn(-c2nc(-c3cccc(C(F)(F)F)c3)cs2)c1C | 48% | –
